The text below walks through data of paper PMC2901243 (Nuclear medicine and biology, 2010).

The target in this experiment is SSTR2 (Rattus norvegicus, UniProt P30680). The class given is binding. The conditions noted are these: Re-cyclized analogues, in vitro, AR42J cells. The procedure, abridged: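 Trypsinized rat AR42J pancreatic carcinoma cells, 2 × 10⁶/well in RPMI 1640, were incubated 2 h at 37 °C (5% CO₂) with HPLC-purified ¹¹¹In-DOTA-TIDE (0.2 μCi/well) and test compound at 10⁻⁴ to 10⁻¹³ M, in triplicate. Cells were pelleted, washed three times with 4 °C medium, and counted for γ radioactivity. IC₅₀ was taken from sigmoidal fits of % bound tracer vs log concentration.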
Sequence of SSTR2 (P30680 whole entry): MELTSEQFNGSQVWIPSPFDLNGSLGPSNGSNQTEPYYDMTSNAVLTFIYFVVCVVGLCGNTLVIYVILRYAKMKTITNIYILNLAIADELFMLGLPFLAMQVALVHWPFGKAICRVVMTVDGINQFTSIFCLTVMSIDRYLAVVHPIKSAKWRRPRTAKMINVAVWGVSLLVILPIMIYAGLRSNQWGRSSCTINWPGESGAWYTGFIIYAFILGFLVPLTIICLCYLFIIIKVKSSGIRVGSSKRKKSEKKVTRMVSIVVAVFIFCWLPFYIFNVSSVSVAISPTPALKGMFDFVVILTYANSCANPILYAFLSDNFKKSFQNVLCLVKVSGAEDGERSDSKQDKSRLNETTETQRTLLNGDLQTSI

For “Ac-Cys-Cys-Tyr-DTrp-Lys-Thr-Cys-Thr(OH) [analogue 4]”, the “affinity toward somatostatin subtype 2 receptors (in words)” value is on record as “moderate affinity”.
